Among the data in ChEMBL document CHEMBL1649158, “Emergence of plasmid-mediated quinolone resistance among non-Typhi Salmonella enterica isolates from humans in the United States” (2009) are MIC values, retold here.

For test [1], the system named is Salmonella typhimurium. The test is described as follows: Antimicrobial activity against multidrug-resistant Salmonella enterica serotype Typhimurium isolate AM27549 expressing qnrS1 gene by broth microdilution method.
Test [2] can be described thus: Antimicrobial activity against trimethoprim-sulfamethoxazole-resistant Salmonella enterica serotype Montevideo isolate AM19383 expressing qnrS1 gene by broth microdilution method.
Test [3] has as its system Salmonella enterica. The test can be described thus: Antimicrobial activity against Salmonella enterica serotype Aqua isolate AM26209 expressing qnrB5 gene by broth microdilution method. It counts as functional. The method, boiled down:
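Broth microdilution panel of 14 to 17 antimicrobial agents against human clinical non-Typhi Salmonella isolates, read as MIC. The study enrolled isolates with decreased ciprofloxacin susceptibility (≥0.25 mg/liter). qnr genes were detected by previously described methods. 2006 data are preliminary.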

A short description of test [4]: Antimicrobial activity against multidrug-resistant Salmonella enterica serotype Montevideo isolate AM28704 expressing qnrA1 gene by broth microdilution method.
Test [5] relates to Salmonella enterica. The test can be described thus: Antimicrobial activity against nalidixic acid-resistant Salmonella enterica serotype Kiambu isolate AM27031 expressing qnrB5 gene by broth microdilution method. The class given is functional. The method, boiled down: (§1)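 MICs for 14 to 17 antimicrobial agents were measured by commercial broth microdilution panels. Isolates were screened for aac(6′)-Ib by SYBR green real-time PCR: 0.4 μM each primer, 35 cycles (95°C 20 s, 55°C 30 s, 72°C 30 s), then a 70–90°C melt curve.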

Test [6] deals with Salmonella typhimurium. The test is described as follows: Antimicrobial activity against Salmonella enterica serotype Typhimurium isolate AM29869 expressing qnrS1 gene by broth microdilution method.
The nature of test [7]: Antimicrobial activity against multidrug-resistant Salmonella enterica serotype Corvallis isolate AM25736 expressing qnrS1 gene by broth microdilution method.
In test [8] the test system is Salmonella typhimurium. The test is described as follows: Antimicrobial activity against multidrug-resistant Salmonella enterica serotype Typhimurium isolate AM27315 expressing qnrS1 gene by broth microdilution method.
For test [9], the system named is Salmonella enterica. The test can be described thus: Antimicrobial activity against Salmonella enterica serotype telelkebir isolate AM21420 expressing qnrB5 gene by broth microdilution method. The class given is functional. The procedure, abridged:
as §1

Test [10] can be described thus: Antimicrobial activity against Salmonella enterica serotype Corvallis isolate AM25927 expressing qnrS1 gene by broth microdilution method.
Test [11] is described as follows: Antimicrobial activity against multidrug-resistant Salmonella enterica serotype Corvallis isolate AM20376 expressing qnrS1 gene by broth microdilution method.
For test [12], the system named is Salmonella typhimurium. The test can be described thus: Antimicrobial activity against multidrug-resistant Salmonella enterica serotype Typhimurium var. O:5 isolate AM25008 expressing aac(6')-Ib-cr gene by broth microdilution method.
Test [13] concerns Salmonella typhimurium. The test can be described thus: Antimicrobial activity against multidrug-resistant Salmonella enterica serotype Typhimurium isolate AM27125 expressing qnrB5 gene by broth microdilution method.
In the next test the test system is Salmonella enteritidis. The test is described as follows: Antimicrobial activity against ampicillin- and streptomycin-resistant Salmonella enterica serotype Enteritidis isolate AM25798 expressing qnrS1 gene by broth microdilution method.
Test [14] in a line: Antimicrobial activity against tetracycline-resistant Salmonella enterica serotype Saintpaul isolate AM30594 expressing qnrS1 gene by broth microdilution method.
In test [15] the test system is Salmonella enterica. The test can be described thus: Antimicrobial activity against multidrug-resistant Salmonella enterica serotype Cubana isolate AM28764 expressing qnrB2 gene by broth microdilution method. The class given is functional. The method, boiled down: as §1
Test [16] deals with Salmonella typhimurium. The test is described as follows: Antimicrobial activity against Salmonella enterica serotype Typhimurium isolate AM29365 expressing qnrS1 gene by broth microdilution method.
A short description of test [17]: Antimicrobial activity against tetracycline- and trimethoprim-sulfamethoxazole-resistant Salmonella enterica serotype Saintpaul isolate AM26790 expressing qnrS1 gene by broth microdilution method.

Structures are written as SMILES. ≈ marks a conversion by molar mass, not a printed value.

For `O=C(O)c1cn(C2CC2)c2cc(N3CCNCC3)c(F)cc2c1=O` [CIPROFLOXACIN], the MIC against Salmonella typhimurium [1] turned out to be 0.5 µg/mL (≈ 1.51 µM); in test [2], 0.5 µg/mL (≈ 1.51 µM); in the test with Salmonella enterica [3] it was 0.25 µg/mL (≈ 0.754 µM); in test [4] it was 0.25 µg/mL (≈ 0.754 µM); with Salmonella enterica [5], 0.5 µg/mL (≈ 1.51 µM); against Salmonella typhimurium [6], 0.5 µg/mL (≈ 1.51 µM). Besides, the MIC in test [7] was 0.25 µg/mL (≈ 0.754 µM); in the test on Salmonella typhimurium [8], 0.5 µg/mL (≈ 1.51 µM); in the test with Salmonella enterica [9], 0.5 µg/mL (≈ 1.51 µM); in test [10], 0.25 µg/mL (≈ 0.754 µM); in [11], 0.5 µg/mL (≈ 1.51 µM); in the test with Salmonella typhimurium [12] it was 1 µg/mL (≈ 3.02 µM). Moreover, the MIC (against Salmonella typhimurium [13]; against Salmonella enteritidis; in test [14]; in the test with Salmonella enterica [15]; with Salmonella typhimurium [16]; in test [17]) was 0.5 µg/mL (≈ 1.51 µM) throughout.
